Tests used:
Conditions in all cases: stereoisomer not certain
[1] = target: T1, OR10H3 (Homo sapiens) (UniProt O60404)
T1 sequence (whole entry): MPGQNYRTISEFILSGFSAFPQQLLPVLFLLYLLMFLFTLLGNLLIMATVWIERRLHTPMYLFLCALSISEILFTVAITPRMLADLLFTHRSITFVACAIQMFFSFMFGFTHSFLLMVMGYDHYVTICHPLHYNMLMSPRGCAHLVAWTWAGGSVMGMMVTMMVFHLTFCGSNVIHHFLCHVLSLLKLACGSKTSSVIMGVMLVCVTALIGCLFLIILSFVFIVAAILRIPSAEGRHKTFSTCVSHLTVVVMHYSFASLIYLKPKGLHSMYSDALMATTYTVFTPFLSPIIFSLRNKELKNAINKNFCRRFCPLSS
Procedure, shortened: (§1)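 Each entry records the cell line, G-protein, co-transfected protein and tags used. Methods varied with the source, often transient luciferase assays in mammalian cell lines. A receptor–molecule pair is called responsive (active) if the original authors judged its signal statistically different from baseline and non-responsive (inactive) otherwise.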

[2] = target: T2, OR10H4 (Homo sapiens) (UniProt Q8NGA5)
T2 sequence (whole entry): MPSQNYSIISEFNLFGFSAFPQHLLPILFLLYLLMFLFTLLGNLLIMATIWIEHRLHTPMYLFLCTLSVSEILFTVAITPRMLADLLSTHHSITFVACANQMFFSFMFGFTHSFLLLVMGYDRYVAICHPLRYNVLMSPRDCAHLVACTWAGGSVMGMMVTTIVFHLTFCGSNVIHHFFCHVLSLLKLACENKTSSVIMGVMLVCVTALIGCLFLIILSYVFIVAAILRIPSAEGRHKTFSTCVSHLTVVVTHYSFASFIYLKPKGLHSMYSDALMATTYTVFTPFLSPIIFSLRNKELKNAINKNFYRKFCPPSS
Procedure, shortened: as §1

[3] = target: T3, OR10H5 (Homo sapiens) (UniProt Q8NGA6)
T3 sequence (whole entry): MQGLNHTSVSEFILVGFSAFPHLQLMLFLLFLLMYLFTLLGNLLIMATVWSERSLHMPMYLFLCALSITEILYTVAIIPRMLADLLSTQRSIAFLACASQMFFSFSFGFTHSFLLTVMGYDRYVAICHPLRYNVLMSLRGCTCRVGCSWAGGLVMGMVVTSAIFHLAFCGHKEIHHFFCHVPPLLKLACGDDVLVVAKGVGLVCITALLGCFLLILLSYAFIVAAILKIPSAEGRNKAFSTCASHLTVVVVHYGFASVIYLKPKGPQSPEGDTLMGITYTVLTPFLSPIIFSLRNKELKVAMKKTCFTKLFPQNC
Procedure, shortened: as §1

[4] = target: T4, OR10J1 (Homo sapiens) (UniProt P30954)
T4 sequence (whole entry): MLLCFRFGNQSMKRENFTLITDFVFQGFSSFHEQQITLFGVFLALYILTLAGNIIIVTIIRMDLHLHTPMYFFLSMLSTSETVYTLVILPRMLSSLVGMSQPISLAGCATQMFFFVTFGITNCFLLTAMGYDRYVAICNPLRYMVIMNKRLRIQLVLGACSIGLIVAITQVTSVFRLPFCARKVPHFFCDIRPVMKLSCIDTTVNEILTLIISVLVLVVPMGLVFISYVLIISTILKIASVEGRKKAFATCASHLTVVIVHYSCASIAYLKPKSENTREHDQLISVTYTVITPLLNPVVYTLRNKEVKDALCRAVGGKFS
Procedure, shortened: as §1

[5] = target: T5, OR10J3 (Homo sapiens) (UniProt Q5JRS4)
T5 sequence (whole entry): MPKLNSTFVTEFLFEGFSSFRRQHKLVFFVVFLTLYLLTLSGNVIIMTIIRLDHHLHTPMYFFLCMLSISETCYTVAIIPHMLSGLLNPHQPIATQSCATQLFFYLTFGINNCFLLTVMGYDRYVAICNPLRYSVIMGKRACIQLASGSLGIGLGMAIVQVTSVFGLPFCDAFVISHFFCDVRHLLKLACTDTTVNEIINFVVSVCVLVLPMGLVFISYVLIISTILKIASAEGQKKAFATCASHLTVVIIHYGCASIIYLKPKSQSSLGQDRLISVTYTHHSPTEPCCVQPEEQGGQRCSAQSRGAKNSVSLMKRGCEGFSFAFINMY
Procedure, shortened: as §1

[6] = target: T6, OR10J5 (Homo sapiens) (UniProt Q8NHC4)
T6 sequence (whole entry): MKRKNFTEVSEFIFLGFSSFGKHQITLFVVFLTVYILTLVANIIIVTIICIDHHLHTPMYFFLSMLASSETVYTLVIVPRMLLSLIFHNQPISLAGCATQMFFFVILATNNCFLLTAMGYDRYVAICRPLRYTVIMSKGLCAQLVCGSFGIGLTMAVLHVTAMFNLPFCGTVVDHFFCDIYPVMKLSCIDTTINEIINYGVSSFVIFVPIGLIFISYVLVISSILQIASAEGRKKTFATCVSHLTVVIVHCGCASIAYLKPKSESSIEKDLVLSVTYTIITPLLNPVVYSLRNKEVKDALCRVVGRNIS
Procedure, shortened: as §1

[7] = target: T7, OR10K1 (Homo sapiens) (UniProt Q8NGX5)
T7 sequence (whole entry): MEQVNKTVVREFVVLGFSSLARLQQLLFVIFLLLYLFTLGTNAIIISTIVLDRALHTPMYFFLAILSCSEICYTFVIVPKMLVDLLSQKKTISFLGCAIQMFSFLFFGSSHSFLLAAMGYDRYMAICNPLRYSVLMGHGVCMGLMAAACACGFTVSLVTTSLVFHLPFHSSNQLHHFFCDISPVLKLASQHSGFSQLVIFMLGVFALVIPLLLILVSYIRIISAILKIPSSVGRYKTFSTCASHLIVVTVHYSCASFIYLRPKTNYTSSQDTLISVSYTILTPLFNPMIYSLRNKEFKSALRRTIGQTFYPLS
Procedure, shortened: as §1

[8] = target: T8, OR10K2 (Homo sapiens) (UniProt Q6IF99)
T8 sequence (whole entry): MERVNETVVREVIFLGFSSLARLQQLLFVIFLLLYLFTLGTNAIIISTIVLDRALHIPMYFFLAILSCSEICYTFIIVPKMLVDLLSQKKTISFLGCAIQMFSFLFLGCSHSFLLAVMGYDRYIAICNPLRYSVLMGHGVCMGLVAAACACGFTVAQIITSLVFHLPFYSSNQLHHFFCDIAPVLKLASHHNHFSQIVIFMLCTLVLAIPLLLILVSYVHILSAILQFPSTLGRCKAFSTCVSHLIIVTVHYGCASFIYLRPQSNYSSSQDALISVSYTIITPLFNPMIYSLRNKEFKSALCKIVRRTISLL
Procedure, shortened: as §1

[9] = target: T9, OR10P1 (Homo sapiens) (UniProt Q8NGE3)
T9 sequence (whole entry): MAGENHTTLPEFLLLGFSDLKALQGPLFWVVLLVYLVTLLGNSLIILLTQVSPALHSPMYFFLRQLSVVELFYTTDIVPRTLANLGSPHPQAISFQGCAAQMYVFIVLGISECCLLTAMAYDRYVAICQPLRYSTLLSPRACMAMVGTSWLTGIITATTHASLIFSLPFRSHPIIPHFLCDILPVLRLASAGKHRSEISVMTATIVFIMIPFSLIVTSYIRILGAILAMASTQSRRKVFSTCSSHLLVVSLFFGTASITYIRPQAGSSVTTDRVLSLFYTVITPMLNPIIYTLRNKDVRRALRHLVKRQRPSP
Procedure, shortened: as §1

[10] = target: T10, OR10Q1 (Homo sapiens) (UniProt Q8NGQ4)
T10 sequence (whole entry): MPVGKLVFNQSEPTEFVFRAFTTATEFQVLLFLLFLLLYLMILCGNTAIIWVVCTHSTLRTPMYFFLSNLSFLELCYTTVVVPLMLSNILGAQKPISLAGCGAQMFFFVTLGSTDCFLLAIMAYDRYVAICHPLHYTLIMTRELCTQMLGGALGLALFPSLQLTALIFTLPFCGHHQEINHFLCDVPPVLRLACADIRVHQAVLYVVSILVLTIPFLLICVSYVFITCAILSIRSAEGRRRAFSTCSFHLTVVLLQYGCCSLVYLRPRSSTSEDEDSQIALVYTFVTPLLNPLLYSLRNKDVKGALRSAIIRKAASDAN
Procedure, shortened: as §1

Measured: odorant receptor agonist call

CCC(S)C(C)CO (stereo not given)
inactive: all assays above
